According to ChEMBL document CHEMBL1148611, “Selective inhibition of matrix metalloproteinase isozymes and in vivo protection against emphysema by substituted gamma-keto carboxylic acids” (J Med Chem, 2006):
Activity calls are given as the source filed them. No cut-off for these calls is given here.

Experiments:
[1] = biological target: Macrophage metalloelastase (Homo sapiens, UniProt P39900); assay: Inhibitory activity against MMP12
[2] = biological target: T1, Matrix metalloproteinase-14 (Homo sapiens, UniProt P50281); assay: Inhibitory activity against MMP14 upto 50uM
[3] = biological target: T2, Matrix metalloproteinase-15 (Homo sapiens, UniProt P51511); assay: Inhibitory activity against MMP15 upto 50uM
Target sequence in this assay (P51511 132-669 limits assumed): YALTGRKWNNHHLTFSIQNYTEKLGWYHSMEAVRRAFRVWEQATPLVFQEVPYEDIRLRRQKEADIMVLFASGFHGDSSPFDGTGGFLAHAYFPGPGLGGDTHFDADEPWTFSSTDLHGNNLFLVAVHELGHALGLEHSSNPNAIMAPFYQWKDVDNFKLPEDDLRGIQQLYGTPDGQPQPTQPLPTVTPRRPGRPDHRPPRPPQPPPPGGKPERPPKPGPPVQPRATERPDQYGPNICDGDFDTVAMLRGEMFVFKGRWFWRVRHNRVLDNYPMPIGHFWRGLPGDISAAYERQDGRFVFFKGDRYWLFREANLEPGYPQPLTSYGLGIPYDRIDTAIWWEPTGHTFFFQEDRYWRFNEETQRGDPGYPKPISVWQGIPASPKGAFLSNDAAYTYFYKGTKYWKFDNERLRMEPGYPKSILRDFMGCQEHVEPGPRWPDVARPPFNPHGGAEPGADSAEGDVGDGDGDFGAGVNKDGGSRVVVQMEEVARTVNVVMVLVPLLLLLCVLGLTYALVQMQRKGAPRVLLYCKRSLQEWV

[4] = biological target: T3, Matrix metalloproteinase-16 (Homo sapiens, UniProt P51512); assay: Inhibitory activity against MMP16 upto 50uM
[5] = biological target: T4, Matrilysin (Homo sapiens) (UniProt P09237); assay: Inhibitory activity against MMP7 upto 50 uM
T4 sequence (whole entry): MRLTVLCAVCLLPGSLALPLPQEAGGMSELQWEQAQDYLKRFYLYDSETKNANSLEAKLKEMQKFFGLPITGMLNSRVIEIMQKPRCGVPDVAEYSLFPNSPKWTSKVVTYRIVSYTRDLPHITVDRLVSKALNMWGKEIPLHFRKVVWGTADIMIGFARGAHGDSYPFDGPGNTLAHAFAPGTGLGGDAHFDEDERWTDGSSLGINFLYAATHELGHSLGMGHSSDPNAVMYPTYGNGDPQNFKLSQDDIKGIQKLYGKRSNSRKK

[6] = biological target: 72 kDa type IV collagenase (Homo sapiens, UniProt P08253); assay: Inhibitory activity against MMP2
[7] = biological target: T5, Interstitial collagenase (Homo sapiens) (UniProt P03956); assay: Inhibitory activity against MMP1 upto 50uM
T5 sequence (whole entry): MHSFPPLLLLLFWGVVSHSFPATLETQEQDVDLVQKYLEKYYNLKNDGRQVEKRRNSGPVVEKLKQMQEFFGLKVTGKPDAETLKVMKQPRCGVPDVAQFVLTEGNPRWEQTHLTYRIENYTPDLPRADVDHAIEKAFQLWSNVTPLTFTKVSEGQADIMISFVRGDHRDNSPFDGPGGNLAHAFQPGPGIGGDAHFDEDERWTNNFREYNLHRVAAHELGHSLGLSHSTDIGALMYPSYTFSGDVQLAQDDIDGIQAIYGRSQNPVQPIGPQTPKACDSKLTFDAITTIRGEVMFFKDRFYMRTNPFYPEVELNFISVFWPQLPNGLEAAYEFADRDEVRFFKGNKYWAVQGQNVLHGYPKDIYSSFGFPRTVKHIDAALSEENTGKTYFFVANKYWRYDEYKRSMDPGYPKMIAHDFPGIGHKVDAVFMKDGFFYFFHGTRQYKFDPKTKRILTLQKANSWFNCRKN

[8] = biological target: T6, Matrix metalloproteinase-9 (Homo sapiens, UniProt P14780); assay: Inhibitory activity against MMP9 upto 50uM
[9] = biological target: T6, Matrix metalloproteinase-9; assay: Inhibitory activity against MMP9
[10] = system: Syrian golden hamster; assay: Increase in lung weight, lung volumes, relative lung volumes and right ventricular hypertropy in PPE-treated Syrian hamster at 5 mg/kg; type: functional, organism-based; parameters: dose 5 mg/kg; conditions: Mesocricetus auratus, Heart right ventricle
Procedure, shortened: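 Male golden Syrian hamsters with PPE-induced emphysema, compared with saline-treated controls, PPE-only animals and compound/saline-treated animals. Read-outs were wet weight of the left lung, lung volume, relative lung volume and right ventricular hypertrophy.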

[11] = biological target: T4, Matrilysin (Homo sapiens); assay: Inhibitory activity against MMP7 upto 50uM
[12] = biological target: T7, Matrix metalloproteinase-26 (Homo sapiens) (UniProt Q9NRE1); assay: Inhibitory activity against MMP26 upto 50uM
T7 sequence (whole entry): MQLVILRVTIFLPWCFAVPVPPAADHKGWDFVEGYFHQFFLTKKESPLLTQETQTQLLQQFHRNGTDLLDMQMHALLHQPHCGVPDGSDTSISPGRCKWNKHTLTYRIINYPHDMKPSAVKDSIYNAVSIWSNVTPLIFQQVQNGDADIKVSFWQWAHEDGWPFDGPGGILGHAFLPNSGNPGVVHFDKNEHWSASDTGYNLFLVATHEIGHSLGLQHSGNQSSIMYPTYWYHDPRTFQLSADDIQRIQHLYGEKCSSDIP

[13] = biological target: T2, Matrix metalloproteinase-15; assay: Inhibitory activity against MMP15
Target sequence in this assay (P51511 whole entry): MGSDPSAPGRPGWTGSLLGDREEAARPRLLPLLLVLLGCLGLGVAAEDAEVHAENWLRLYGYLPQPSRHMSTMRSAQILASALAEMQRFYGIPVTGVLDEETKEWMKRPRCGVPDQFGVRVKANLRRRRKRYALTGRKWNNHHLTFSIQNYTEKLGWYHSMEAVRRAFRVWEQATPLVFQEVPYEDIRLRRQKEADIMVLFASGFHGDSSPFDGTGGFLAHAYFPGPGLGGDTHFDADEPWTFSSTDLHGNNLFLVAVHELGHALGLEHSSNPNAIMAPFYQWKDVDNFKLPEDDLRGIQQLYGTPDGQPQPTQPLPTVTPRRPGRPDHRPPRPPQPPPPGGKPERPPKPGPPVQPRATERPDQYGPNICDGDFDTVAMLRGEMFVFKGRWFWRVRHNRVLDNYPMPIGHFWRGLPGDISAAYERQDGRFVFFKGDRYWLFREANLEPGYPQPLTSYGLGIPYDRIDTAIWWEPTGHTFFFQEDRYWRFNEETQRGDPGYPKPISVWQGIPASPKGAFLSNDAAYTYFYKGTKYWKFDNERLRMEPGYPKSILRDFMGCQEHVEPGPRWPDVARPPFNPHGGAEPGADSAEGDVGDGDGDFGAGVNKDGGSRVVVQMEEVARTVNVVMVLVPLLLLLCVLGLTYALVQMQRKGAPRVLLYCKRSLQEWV

[14] = biological target: T1, Matrix metalloproteinase-14; assay: Inhibitory activity against MMP14
[15] = biological target: T3, Matrix metalloproteinase-16; assay: Inhibitory activity against MMP16
[16] = biological target: T8, Matrix metalloproteinase-26 (Homo sapiens, UniProt Q9NRE1); assay: Inhibitory activity against MMP26
T8 sequence (Q9NRE1 whole entry): T7 sequence (whole entry)

T6 sequence (P14780 whole entry): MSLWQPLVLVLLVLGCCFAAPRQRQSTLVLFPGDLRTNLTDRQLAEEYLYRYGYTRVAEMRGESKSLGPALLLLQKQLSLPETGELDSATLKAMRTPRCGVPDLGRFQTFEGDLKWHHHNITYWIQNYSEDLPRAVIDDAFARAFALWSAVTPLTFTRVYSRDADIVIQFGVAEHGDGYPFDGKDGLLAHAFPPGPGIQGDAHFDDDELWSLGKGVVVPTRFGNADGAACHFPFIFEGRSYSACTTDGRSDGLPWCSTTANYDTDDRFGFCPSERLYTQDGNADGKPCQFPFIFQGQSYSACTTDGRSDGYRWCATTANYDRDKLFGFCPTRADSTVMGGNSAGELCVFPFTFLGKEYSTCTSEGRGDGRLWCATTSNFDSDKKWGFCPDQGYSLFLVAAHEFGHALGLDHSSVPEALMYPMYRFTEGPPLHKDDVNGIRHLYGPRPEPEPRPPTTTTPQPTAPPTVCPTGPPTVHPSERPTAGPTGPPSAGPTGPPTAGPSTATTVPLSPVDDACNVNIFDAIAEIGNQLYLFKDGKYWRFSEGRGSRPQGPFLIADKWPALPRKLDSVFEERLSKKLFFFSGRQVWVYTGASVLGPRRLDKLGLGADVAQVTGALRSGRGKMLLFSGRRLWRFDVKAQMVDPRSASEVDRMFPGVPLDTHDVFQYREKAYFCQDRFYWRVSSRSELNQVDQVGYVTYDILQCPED
Chain of 72 kDa type IV collagenase (P08253 whole entry): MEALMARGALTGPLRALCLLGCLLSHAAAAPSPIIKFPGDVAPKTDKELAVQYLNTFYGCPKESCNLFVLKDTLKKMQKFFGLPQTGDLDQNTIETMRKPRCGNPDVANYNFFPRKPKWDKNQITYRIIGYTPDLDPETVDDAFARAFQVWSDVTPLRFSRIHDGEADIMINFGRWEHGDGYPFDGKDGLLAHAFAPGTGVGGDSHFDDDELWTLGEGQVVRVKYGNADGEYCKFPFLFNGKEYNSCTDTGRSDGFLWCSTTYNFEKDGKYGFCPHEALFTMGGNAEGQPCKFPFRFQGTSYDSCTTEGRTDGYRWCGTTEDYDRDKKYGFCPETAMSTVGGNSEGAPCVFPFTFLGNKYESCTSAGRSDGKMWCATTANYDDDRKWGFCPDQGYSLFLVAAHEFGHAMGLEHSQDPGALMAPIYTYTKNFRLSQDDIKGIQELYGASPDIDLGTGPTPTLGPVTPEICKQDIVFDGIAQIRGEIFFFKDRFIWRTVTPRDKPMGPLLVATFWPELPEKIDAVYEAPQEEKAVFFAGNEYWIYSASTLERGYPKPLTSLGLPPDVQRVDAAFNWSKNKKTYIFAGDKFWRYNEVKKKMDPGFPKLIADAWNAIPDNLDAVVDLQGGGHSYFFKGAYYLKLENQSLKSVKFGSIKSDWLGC
T3 sequence (P51512 whole entry): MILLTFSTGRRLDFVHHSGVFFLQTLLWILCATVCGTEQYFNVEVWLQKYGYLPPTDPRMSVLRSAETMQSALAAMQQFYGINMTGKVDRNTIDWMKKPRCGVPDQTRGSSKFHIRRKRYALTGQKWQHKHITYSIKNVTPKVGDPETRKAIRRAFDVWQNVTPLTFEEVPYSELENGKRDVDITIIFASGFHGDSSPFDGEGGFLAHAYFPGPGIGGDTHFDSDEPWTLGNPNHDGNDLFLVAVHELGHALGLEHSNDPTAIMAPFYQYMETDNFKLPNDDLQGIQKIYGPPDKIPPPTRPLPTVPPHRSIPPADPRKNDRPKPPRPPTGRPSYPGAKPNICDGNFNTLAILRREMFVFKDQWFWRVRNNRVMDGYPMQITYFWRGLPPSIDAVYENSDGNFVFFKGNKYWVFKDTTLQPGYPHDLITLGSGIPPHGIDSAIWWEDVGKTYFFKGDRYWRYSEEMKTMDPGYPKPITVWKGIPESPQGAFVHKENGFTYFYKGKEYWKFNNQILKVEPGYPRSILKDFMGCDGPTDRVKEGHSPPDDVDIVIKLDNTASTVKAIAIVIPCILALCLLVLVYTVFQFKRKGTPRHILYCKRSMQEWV
Chain of Macrophage metalloelastase (P39900 whole entry): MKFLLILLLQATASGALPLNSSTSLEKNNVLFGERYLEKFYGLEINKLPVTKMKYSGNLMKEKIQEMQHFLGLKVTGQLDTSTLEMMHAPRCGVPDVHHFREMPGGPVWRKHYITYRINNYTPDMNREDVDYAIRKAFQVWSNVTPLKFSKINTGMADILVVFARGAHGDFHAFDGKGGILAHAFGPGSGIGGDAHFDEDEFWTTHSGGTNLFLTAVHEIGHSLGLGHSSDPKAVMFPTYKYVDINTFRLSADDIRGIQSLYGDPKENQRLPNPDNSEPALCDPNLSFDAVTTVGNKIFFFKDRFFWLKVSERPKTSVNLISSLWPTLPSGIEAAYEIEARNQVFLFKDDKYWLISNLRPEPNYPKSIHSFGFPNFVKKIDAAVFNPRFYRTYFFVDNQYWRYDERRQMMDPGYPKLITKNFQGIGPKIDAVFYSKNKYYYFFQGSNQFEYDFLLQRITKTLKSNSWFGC

SMILES | IC50 [1] [µM] | Activity [2] | Activity [3] | Activity [4] | Activity [5] | IC50 [6] [µM] | Activity [7] | Activity [8] | IC50 [9] [µM] | Activity [11] | Activity [12] | IC50 [13] [µM] | IC50 [14] [µM] | IC50 [15] [µM] | IC50 [16] [µM] | Activity [10]
O=C(O)CCC(=O)c1ccc(C#CCOCc2ccccc2)cc1 | 25.7 | inactive | inactive | inactive | inactive | 23.1 | inactive | inactive | – | – | – | – | – | – | – | –
CCC(CC(=O)O)C(=O)c1ccc(C#CCOCc2ccccc2)cc1 (stereo unspecified) | 7.56 | inactive | inactive | inactive | inactive | 5.74 | inactive | inactive | – | – | inactive | – | – | – | – | –
O=C(O)CC(Cc1ccccc1)C(=O)c1ccc(C#Cc2ccccc2)cc1 (stereo unspecified) | 0.6 | – | – | – | – | 2.11 | – | – | 9.29 | – | – | – | – | – | – | –
O=C(O)CCC(=O)c1ccc(C#CCO)cc1 | 24.7 | inactive | inactive | inactive | inactive | 15.4 | inactive | inactive | – | – | inactive | – | – | – | – | –
O=C(O)CC(Cc1ccc(F)cc1)C(=O)c1ccc(C#Cc2ccccc2)cc1 (stereo unspecified) | 1.14 | – | – | – | – | 3.43 | – | – | 10 | – | – | – | – | – | – | –
CCCCCCCCC#Cc1ccc(C(=O)CCC(=O)O)cc1 | 12.5 | inactive | inactive | inactive | inactive | 3.07 | inactive | inactive | – | – | inactive | – | – | – | – | –

Further lines, with some results ahead:

IC50 [1] [µM] | Activity [2] | Activity [3] | Activity [4] | Activity [5] | IC50 [6] [µM] | Activity [7] | Activity [8] | IC50 [9] [µM] | Activity [11] | Activity [12] | IC50 [13] [µM] | IC50 [14] [µM] | IC50 [15] [µM] | IC50 [16] [µM] | SMILES | Activity [10]
0.45 | – | – | – | – | 1.66 | – | – | 5.41 | – | – | – | – | – | – | CCCCCCC(CC(=O)O)C(=O)c1ccc(C#Cc2ccccc2)cc1 (stereo unspecified) | –
0.2 | – | inactive | inactive | inactive | 0.55 | inactive | – | 1.51 | inactive | inactive | – | – | – | – | CCCCCCC(CC(=O)O)C(=O)c1ccc(C#Cc2ccc(Cl)cc2)cc1 (stereo unspecified) | Active
0.32 | – | – | – | – | 1.12 | – | – | 3.39 | – | – | – | – | – | – | O=C(O)CC(CC1CCCC1)C(=O)c1ccc(C#Cc2ccccc2)cc1 (stereo unspecified) | –
0.48 | – | – | – | inactive | 0.44 | inactive | – | 3.6 | – | – | 13.9 | 30.6 | 32 | 18.1 | CCC(CC(=O)O)C(=O)c1ccc(C#Cc2ccccc2)cc1 (stereo unspecified) | –
